Results collected from several papers.
Compare with care: the assays were run in different laboratories.
Target: AP2-associated protein kinase 1 (AAK1, Homo sapiens, UniProt Q2M2I8)

SMILES	test	conditions	remaining binding
CCN1CCN(Cc2ccc(C(=O)Nc3ccc(C)c(Oc4ccc5c(c4)CC(=O)N5)c3)cc2C(F)(F)F)CC1	binding, competition with immobilised ligand	1 µM	100%
N#CC1(c2ccccn2)CCN(Cc2cc(C(=O)N3CCCC3)c(=O)n3ccccc23)CC1	binding	1 µM	100%
O=C(c1ccc(Nc2ncc(Cl)c(-c3cc4ccccc4s3)n2)cc1)N1CCC(N2CCCC2)CC1	binding, competition with immobilised ligand	1 µM	29%
Cc1cnn2ncc(-c3ccnc(N(C)C)n3)c2c1	binding	1 µM	91%
FC(F)(F)Oc1cccc(-c2cnc3ccc(-c4ccncc4)nn23)c1	cell-free assay, competition with immobilised ligand	5 µM	14%
N[C@@H]1CCN(c2nccc(-c3cnn4ncccc34)n2)C1	binding	1 µM	73%
O=C(NCC1CCOCC1)c1n[nH]cc1NC(=O)c1c(F)cccc1F	binding, competition with immobilised ligand	1 µM	86%
COc1cnc(Nc2cccc(S(N)(=O)=O)c2)nc1N1CCN(c2ccccc2)C(=O)C1	binding, competition with immobilised ligand	1 µM	84%
O=c1nc(-c2ccccn2)sc2ccccc12	binding	1 µM	100%
O=C(NCCCN1CCOCC1)c1ccc(Nc2nccc(-c3cc4ccccc4s3)n2)cc1	binding, competition with immobilised ligand	1 µM	27%
O=C(Nc1cccnn1)N1CC(C/C=C/c2cncc(Oc3ccc(C(F)(F)F)cn3)n2)C1	cell-free assay, competition with immobilised ligand	1 µM	100%
C[C@H]1CCN(c2nccc(-c3cnn4ncccc34)n2)C1	binding	1 µM	64%
Cc1nccc(COC(=O)N2C[C@@H]3[C@@H](CNC(=O)c4ccc5[nH]nnc5c4)[C@@H]3C2)n1	binding	1 µM	100%
CC1CCCN1c1nccc(-c2cnn3ncccc23)n1 (stereo not shown)	binding	1 µM	100%
O=C(NCc1ncc(C(F)(F)F)cc1Cl)c1ccc2c(c1)C1(CCS(=O)(=O)CC1)[C@@H](C1CC1)N2S(=O)(=O)c1ccc(F)cc1	binding	1 µM	100%
O=C(NCCCN1CCOCC1)c1ccc(Nc2ncc(Cl)c(-c3ccc(Cl)s3)n2)cc1	binding, competition with immobilised ligand	1 µM	35%
CN(CCCC(F)(F)F)c1nccc(-c2cnn3ncccc23)n1	binding	1 µM	100%
c1cncc(-c2cccc(Nc3nccc(NC4CCCCC4)n3)c2)c1	binding, competition with immobilised ligand	10 µM	33%
COc1ccnn2ncc(-c3ccnc(N(C)C)n3)c12	binding	1 µM	100%
CC(=O)N1CCC(c2ccc(C(=O)NC(=N)N)cc2C(F)(F)F)CC1	binding	1 µM	100%
c1cnn2ncc(-c3ccnc(N4CCC45COC5)n3)c2c1	binding	1 µM	76%
CN(c1ccnc(CNc2nc(Nc3ccc4c(c3)CC(=O)N4)ncc2C(F)(F)F)n1)S(C)(=O)=O	binding	1 µM	27%
